One block for each compound: values may come before it.
What was measured:
PLD2 = PLD2 (Homo sapiens, UniProt O14939); conditions: recently reported inhibitors, Fig. 1; cited from earlier work
[1] = Metabolic stability in rat microsomes; assay type: in vitro ADME
PLD1 = target: T1, PLD1 (Homo sapiens, UniProt Q13393); test: Cellular PLD1 assay with Calu-1 cells; assay type: cell-based
T1 sequence (Q13393 1-1074): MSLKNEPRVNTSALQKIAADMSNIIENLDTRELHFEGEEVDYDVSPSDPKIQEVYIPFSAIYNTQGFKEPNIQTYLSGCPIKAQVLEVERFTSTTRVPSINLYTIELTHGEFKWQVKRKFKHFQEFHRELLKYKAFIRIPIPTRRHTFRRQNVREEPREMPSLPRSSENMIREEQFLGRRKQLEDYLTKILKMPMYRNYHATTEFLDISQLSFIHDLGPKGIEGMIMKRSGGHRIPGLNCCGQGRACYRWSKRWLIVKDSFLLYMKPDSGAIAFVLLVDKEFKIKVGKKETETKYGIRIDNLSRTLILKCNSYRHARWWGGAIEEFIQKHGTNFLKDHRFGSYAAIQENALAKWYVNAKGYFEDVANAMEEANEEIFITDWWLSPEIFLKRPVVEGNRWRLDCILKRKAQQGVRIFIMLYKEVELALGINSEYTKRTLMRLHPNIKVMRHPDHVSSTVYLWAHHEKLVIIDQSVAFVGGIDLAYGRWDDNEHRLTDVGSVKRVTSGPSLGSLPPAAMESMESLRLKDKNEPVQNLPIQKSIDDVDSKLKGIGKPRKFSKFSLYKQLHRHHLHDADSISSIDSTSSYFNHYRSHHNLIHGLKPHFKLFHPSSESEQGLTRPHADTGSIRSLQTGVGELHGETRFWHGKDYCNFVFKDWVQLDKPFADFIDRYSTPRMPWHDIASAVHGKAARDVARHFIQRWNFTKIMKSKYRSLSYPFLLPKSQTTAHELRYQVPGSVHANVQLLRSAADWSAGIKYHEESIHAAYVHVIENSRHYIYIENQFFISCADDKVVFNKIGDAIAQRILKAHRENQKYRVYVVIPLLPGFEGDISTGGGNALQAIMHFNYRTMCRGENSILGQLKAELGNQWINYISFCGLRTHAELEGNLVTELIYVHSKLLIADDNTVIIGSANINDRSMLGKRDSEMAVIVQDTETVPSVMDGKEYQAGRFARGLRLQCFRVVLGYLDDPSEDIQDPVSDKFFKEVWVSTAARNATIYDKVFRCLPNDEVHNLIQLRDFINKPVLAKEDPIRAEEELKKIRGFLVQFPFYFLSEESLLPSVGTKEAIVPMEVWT
How it was run: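 Calu-1 cells used for cell-based PLD1 inhibition readout. Each IC50 determined in triplicate.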

Sequence of PLD2 (O14939 whole entry, species assumed): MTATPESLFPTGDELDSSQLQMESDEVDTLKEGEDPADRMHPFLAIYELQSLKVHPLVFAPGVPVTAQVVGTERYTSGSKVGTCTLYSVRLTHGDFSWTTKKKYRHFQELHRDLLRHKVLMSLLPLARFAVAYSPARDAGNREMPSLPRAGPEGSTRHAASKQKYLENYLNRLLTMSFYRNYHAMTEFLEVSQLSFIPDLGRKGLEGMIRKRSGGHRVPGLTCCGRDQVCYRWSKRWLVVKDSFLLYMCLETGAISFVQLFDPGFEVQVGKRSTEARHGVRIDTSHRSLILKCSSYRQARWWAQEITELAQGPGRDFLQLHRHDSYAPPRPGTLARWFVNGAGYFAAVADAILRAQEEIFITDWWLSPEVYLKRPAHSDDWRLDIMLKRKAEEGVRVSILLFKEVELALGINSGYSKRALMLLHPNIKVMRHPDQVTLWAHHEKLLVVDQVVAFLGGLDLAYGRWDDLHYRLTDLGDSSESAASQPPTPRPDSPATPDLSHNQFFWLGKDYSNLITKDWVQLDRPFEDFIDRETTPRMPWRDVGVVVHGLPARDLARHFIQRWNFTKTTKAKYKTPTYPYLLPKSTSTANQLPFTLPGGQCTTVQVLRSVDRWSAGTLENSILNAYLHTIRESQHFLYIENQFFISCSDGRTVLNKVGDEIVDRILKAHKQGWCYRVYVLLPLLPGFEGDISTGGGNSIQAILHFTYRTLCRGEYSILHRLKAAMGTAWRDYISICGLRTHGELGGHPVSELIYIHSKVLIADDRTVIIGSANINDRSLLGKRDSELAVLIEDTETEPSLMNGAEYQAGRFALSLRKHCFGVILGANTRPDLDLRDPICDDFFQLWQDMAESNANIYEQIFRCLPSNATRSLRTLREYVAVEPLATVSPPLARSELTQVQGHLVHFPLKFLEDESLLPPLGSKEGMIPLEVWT

Structure (SMILES): O=C(NCCN1CCC2(CC1)C(=O)NCN2c1cccc(F)c1)c1ccc(F)c(F)c1 [compound 4]
fold PLD2 selective (PLD2): 53 fold

Clhep [1]: 70 mL/min/kg
Structure (SMILES): CC1CC(n2c(=O)[nH]c3ccccc32)CCN1CCNC(=O)c1ccc(F)cc1 (stereo not drawn) [compound 9]

Structure (SMILES): CC(CNC(=O)c1ccc(F)c(F)c1)N1CCC2(CC1)C(=O)NCN2c1ccccc1 (stereo not drawn) [8f]
IC50 (PLD1): ~1000 nM

— PMC4535313 (Bioorganic & medicinal chemistry letters, 2014)
